For series [1], the system named is Mycolicibacterium smegmatis. In words: Inhibition of oxygen consumption in Mycobacterium smegmatis inverted membrane vesicles lacking cytochrome bc1 complex treated between 250 to 450 secs post NADH addition. It is filed as functional.
A short description of series [2]: Inhibition of ATP synthase in Mycobacterium smegmatis inverted membrane vesicles using NADH as substrate incubated for 60 mins by luciferin-luciferase reaction based bioluminescence assay. On the set-up: species or system Mycolicibacterium smegmatis. In a few lines:
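ATP made by oxidative phosphorylation in M. smegmatis inverted membrane vesicles (IMVs), driven by NADH with ADP and Pi as ATP synthase substrates. ATP was read by luminescence. IC50 was taken from dose-response testing.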

For series [3], the system named is Mycolicibacterium smegmatis. Nature of the series: Inhibition of cytochrome c oxidase in Mycobacterium smegmatis inverted membrane vesicles lacking cytochrome-bd complex assessed as reduction of oxygen consumption treated between 250 to 450 secs post NADH addition.
Series [4] relates to Mycobacterium tuberculosis. In words: Antimycobacterial activity against Mycobacterium tuberculosis H37Rv by turbidometric method. It is filed as functional. The method in brief: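 MIC taken as the minimum concentration inhibiting M. tuberculosis growth by 80%.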
The subject of series [5] is Plasma. Nature of the series: Drug uptake in BALB/c mouse plasma at 100 mg/kg, po in presence of pan CYP inhibitor ABT by LC-MS/MS method. The following applies: in vivo. It is filed as ADME, organism-based.
For series [6], the system named is Mycobacterium tuberculosis. Nature of the series: Bactericidal activity against Mycobacterium tuberculosis H37Rv. It is filed as functional.
Series [7] has as its system Mycolicibacterium smegmatis. Nature of the series: Selectivity ratio of IC50 for NDH2 in Mycobacterium smegmatis inverted membrane vesicles using NADH as substrate to IC50 for SDH in Mycobacterium smegmatis inverted membrane vesicles using succinate as substrate.
For series [8], the system named is Mycolicibacterium smegmatis. Nature of the series: Selectivity ratio of IC50 for NADH dependent ATP synthesis in Mycobacterium smegmatis inverted membrane vesicles lacking cytochrome-bc1 complex to IC50 for cytochrome c oxidase in Mycobacterium smegmatis inverted membrane vesicles assessed as decrease in NADH dependent ATP synthesis.
The nature of series [9]: Selectivity index, ratio of IC50 for human A549 cells to MIC for Mycobacterium tuberculosis H37Rv. The following applies: read-out: Selectivity Index. It is filed as toxicity. In a few lines: (§1)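 Cytotoxicity index is MMIC divided by M. tuberculosis MIC. MMIC is the minimum concentration inhibiting A549 or THP1 proliferation by 50%. MIC is the concentration giving 80% growth inhibition.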

Series [10] in a line: Selectivity index, ratio of IC50 for human THP1 cells to MIC for Mycobacterium tuberculosis H37Rv. It counts as toxicity. The following applies: read-out: Selectivity Index. The method in brief: as §1
A short description of series [11]: Lipophilicity, log D of compound. It counts as physicochemical. The following applies: octanol/water.
Series [12] deals with Mus musculus. Nature of the series: Time required for free plasma concentration to maintain above in vitro MIC for Mycobacterium tuberculosis H37Rv in BALB/c mouse infected with Mycobacterium tuberculosis H37Rv at 100 mg/kg, po in presence of pan CYP inhibitor ABT.
Series [13] concerns Mycobacterium tuberculosis. In words: Antimycobacterial activity against Mycobacterium tuberculosis H37Rv infected in BALB/c mouse assessed as bacterial growth inhibition at 100 to 200 mg/kg, po qd administered […] for 2 weeks. It counts as functional, organism-based.
In series [14] the test system is Plasma. Nature of the series: Ratio of free plasma concentration in BALB/c mouse infected with Mycobacterium tuberculosis H37Rv in absence of pan CYP inhibitor ABT to presence of pan CYP inhibitor ABT. It counts as ADME.

In brackets after ≈: the same amount, converted by molar mass. Activity calls are given as the source filed them. The calls are words filed in the database; no cut-off is given here.

As to `Cc1ccc2nc(-c3ccccc3)c(OCCOc3ccc(F)cc3)n2c1`, in series [1], the inhibition entry is “inactive”. In [2], this compound had an IC50 of 50 nM. In series [3], the inhibition entry is “Active”. For the same compound, in series [4], the MIC80 was less than 1 µM.

In series [2], `Cc1ccc2nc(-c3ccc(F)cc3)c(OCCCNc3ccc(F)c(C)c3)n2c1` gave an IC50 of 5 nM. Moreover, in series [5], the Drug uptake entry is given as “Active”. The compound also yielded an MIC80 in series [4] of 0.03 µM (≈ 0.0122 µg/mL). In [6], the MBC was more than 100 µM.

Consider `O=c1c(NCc2ccc(-c3ccccc3)cn2)c(-c2ccc(N3CCOCC3)cc2)c1=O`, for which, in series [2], 9500 nM corresponded to half-maximal inhibition (IC50). This compound also yielded an MIC80 in [4] of more than 100 µM.

On to `COc1ncc(NCCCOc2c(-c3ccc(F)cc3)nc3ccc(C)cn23)cc1C`, for which, in series [2], the IC50 stood at 80 nM. The compound further showed an MIC80 in series [4] of less than 0.8 µM.

On to `COc1nc2ccc(Br)cc2cc1[C@@H](c1ccccc1)[C@@](O)(CCN(C)C)c1cccc2ccccc12`, for which the figures for the Ratio IC50 in [7] and in [8] were 1.5 and 2, respectively. The inhibition entry in [1] and in series [3] was “inactive” each time.

As for `Fc1ccc(OCCOc2c(-c3ccccc3)nc3ccc(Cl)cn23)cc1`, the inhibition result in [1] is “inactive”. This compound came in with an IC50 in [2] of 40 nM. Also, the inhibition result in series [3] is “Active”. In series [4], this compound yielded an MIC80 of less than 1 µM.

For the compound `N#Cc1ccc2nc(-c3ccccc3)c(OCCCOc3ccccc3)n2c1`, the IC50 in [2] was more than 100000 nM. In series [4], this compound came in with an MIC80 of more than 250 µM.

For `CO[C@H]1/C=C/O[C@@]2(C)Oc3c(C)c(O)c4c(O)c(c(/C=N/N5CCN(C)CC5)c(O)c4c3C2=O)NC(=O)/C(C)=C\C=C\[C@H](C)[C@H](O)[C@@H](C)[C@@H](O)[C@@H](C)[C@H](OC(C)=O)[C@@H]1C` [RIFAMPIN], the MIC80 in [4] came to 0.004 µM (≈ 0.00329 µg/mL).

Compound `c1ccc(OCCCOc2c(-c3ccccc3)nc3ccccn23)cc1` yielded an IC50 in series [2] of 130 nM. In series [4], this compound returned an MIC80 of 1.6 µM (≈ 0.551 µg/mL).

`Cc1ccc2nc(-c3ccc(F)cc3)c(OCCCOc3ccc(C)nc3C)n2c1` came in with an IC50 in series [2] of 90 nM. The compound further came in with an MIC80 in series [4] of 6.3 µM (≈ 2.55 µg/mL).

Take `Cc1ccc2nc(-c3ccccc3)c(OCCCOc3ccccc3)n2c1`: in [1], the inhibition entry was “inactive”. The same compound had an IC50 in [2] of 30 nM. Besides, the inhibition result in [3] was “Active”. Further, the MIC80 in series [4] was less than 0.5 µM.

`Cc1ccc2nc(-c3ccccc3)c(OCCCN3CCN(C)CC3)n2c1`: in [2], the IC50 amounted to 6400 nM. The compound also yielded an MIC80 in [4] of more than 200 µM.

The compound `Cc1ccc2nc(-c3ccc(F)cc3)c(OCCCNc3ccc(F)c(C)n3)n2c1` had an IC50 in series [2] of 60 nM. In addition, in series [4], the MIC80 is less than 0.5 µM. Further, the MBC in series [6] was more than 100 µM.

Compound `Cc1ccc2nc(-c3ccc(F)cc3)c(OCCCOc3ccc(C)nc3)n2c1` returned an IC50 in series [2] of less than 20 nM. The compound further yielded an MIC80 in series [4] of less than 0.8 µM.

For `Cc1ccc2nc(-c3ccc(F)cc3)c(OCCNC(=O)c3ccc(C)nc3)n2c1`, in [2], 7200 nM corresponded to half-maximal inhibition (IC50). In [4], this compound had an MIC80 of more than 200 µM.

With `COCCCOc1c(-c2ccccc2)nc2ccccn12`, the IC50 in series [2] is 18900 nM. Moreover, the MIC80 in series [4] was more than 15 µM.

In series [2], `O=c1c(NCc2ccccn2)c(-c2ccc(C(F)(F)F)cc2)c1=O` displayed an IC50 of 300 nM. In addition, the MIC80 in series [4] was found to be 6.2 µM (≈ 2.06 µg/mL).

In series [2], `CC(Nc1c(-c2ccc(N3CCOCC3)cc2)c(=O)c1=O)c1ccccn1` (configuration not stated) yielded an IC50 of more than 25000 nM. Further, in series [4], the MIC80 is more than 100 µM.

On to `Clc1ccc2nc(-c3ccccc3)c(OCCCOc3ccccc3)n2c1`, for which the IC50 in series [2] was less than 20 nM. The MIC80 in [4] was less than 0.5 µM. The same compound displayed an MBC in series [6] of more than 100 µM.

Take `Cc1ccc2nc(-c3ccc(F)cc3)c(OCCOc3ccc(F)cc3)n2c1`: in [1], the inhibition entry is “inactive”. For the same compound, in [2], it took 20 nM to reach half-maximal inhibition (IC50). For the same compound, the inhibition entry in series [3] is “Active”. In [4], this compound registered an MIC80 of 3.1 µM (≈ 1.18 µg/mL).

`O=c1c(NCc2ccccc2)c(-c2ccc(N3CCOCC3)cc2)c1=O` registered an IC50 in [2] of more than 100000 nM. In series [4], this compound yielded an MIC80 of more than 100 µM.

`Cc1ccc2nc(-c3ccc(F)cc3)c(OCCCOc3cccnc3)n2c1` returned an IC50 in [2] of 160 nM. Moreover, the MIC80 in series [4] was less than 0.9 µM.

Turning to `Cc1ccc2nc(-c3ccc(F)cc3)c(OCCCOc3cncnc3)n2c1`, in [1], the inhibition result was “inactive”. Inhibition in [2] was half-maximal at 5600 nM (IC50). Further, the inhibition result in series [3] was “Active”. For the same compound, in series [4], the MIC80 turned out to be 6.9 µM (≈ 2.61 µg/mL).

`Cc1ccc2nc(-c3ccc(F)cc3)c(OCCNS(=O)(=O)c3ccc(F)c(Cl)c3)n2c1` gave a half-inhibitory concentration (IC50) in series [2] of 400 nM. Also, in series [4], the MIC80 is 3.1 µM (≈ 1.48 µg/mL).

In series [2], `Cc1ccc2nc(-c3ccc(F)cc3)c(OCCNCc3ccc(C)c(F)c3)n2c1` yielded an IC50 of 70 nM. In addition, the MIC80 in [4] came out at 0.6 µM (≈ 0.244 µg/mL).

For the compound `Cc1ccc2nc(-c3ccc(F)cc3)c(OCCCN3CCN(c4ccccc4)CC3)n2c1`, the IC50 in series [2] was 50 nM. For the same compound, the MIC80 in series [4] is less than 0.8 µM.

In the case of `NNC(=O)c1ccncc1` [ISONIAZID], the MIC80 in series [4] is 0.02 µM (≈ 0.00274 µg/mL).

In turn, `Cc1ccc2nc(-c3ccc(F)cc3)c(OCCCOc3cncc(F)c3)n2c1` registered an IC50 in series [2] of 60 nM. The compound further displayed an MIC80 in series [4] of less than 0.6 µM.

Regarding `Cc1ccc2nc(-c3ccc(F)cc3)c(OCCCNc3cnc(C)c(Br)c3)n2c1`, in [2], the IC50 is 210 nM. The same compound registered an MIC80 in series [4] of 0.8 µM (≈ 0.375 µg/mL).

Take `Clc1ccc2nc(-c3ccccc3)c(OCCN3CCOCC3)n2c1`: the IC50 in [2] stood at 36100 nM. In [4], this compound displayed an MIC80 of more than 200 µM. Besides, the Selectivity ratio in series [9] and in [10] was 0.5 each time. For the same compound, the logD in [11] turned out to be 3.3.

`O=c1c(NCc2cnccn2)c(-c2ccc(N3CCOCC3)cc2)c1=O` returned an IC50 in [2] of 770 nM. The MIC80 in [4] was 3.12 to 12.5 µM (≈ 1.09 to 4.38 µg/mL).

Compound `Cc1ccc2nc(-c3ccc(F)cc3)c(OCCCNS(=O)(=O)c3ccc(F)cc3)n2c1` yielded an IC50 in [2] of 700 nM. The same compound displayed an MIC80 in series [4] of 1.6 µM (≈ 0.732 µg/mL).

Turning to `O=c1c(NCc2ccccn2)c(-c2ccc(N3CCOCC3)cc2)c1=O`, the Time in series [12] was found to be 15 h. The compound further returned an IC50 in series [2] of 30 nM. In addition, the “growth inhibition (GI)” value in series [13] is “Active”. Further, the MIC80 in [4] was in the range of 0.5 to 0.8 µM (≈ 0.175 to 0.28 µg/mL). For the same compound, in series [14], the Ratio amounted to 300.

In series [2], `N#Cc1ccc(-c2c(NCc3ccccn3)c(=O)c2=O)cc1` came in with an IC50 of 66600 nM. In addition, the MIC80 in series [4] stood at 100 µM (≈ 28.9 µg/mL).

The compound `Cc1cnc(CNc2c(-c3ccc(C(F)(F)F)cc3)c(=O)c2=O)cn1` showed an IC50 in [2] of 8400 nM. The same compound came in with an MIC80 in [4] of 50 µM (≈ 17.4 µg/mL).

For the compound `Fc1ccc(OCCOc2c(-c3ccccc3)nc3ccccn23)cc1`, in series [2], the IC50 was determined as 80 nM. Moreover, the MIC80 in series [4] is less than 0.8 µM.

Source of the values: ChEMBL document CHEMBL4052589, “Discovery of Imidazo[1,2-a]pyridine Ethers and Squaramides as Selective and Potent Inhibitors of Mycobacterial Adenosine Triphosphate (ATP) Synthesis” (J Med Chem, 2017).
